Compound activity deposited in PubChem by several laboratories.
An excerpt weighted towards active compounds, which were near 2.1% of everything screened.
NS3 helicase inh – inhibitors of Hepatitis C virus NS3 helicase; NS3 helicase DNA unwinding, Cy5 molecular beacon fluorescence; inhibition, % at 10.9 µM; hit rate 0.56% among 290,000; AID 1800;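 active = inhibition above the mean of all tested compounds plus 3 SD, set per campaign, cut at about 35% in these data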;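 also: 0% = DMSO wells and 100% = thioflavine S control wells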
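assay system = NS3 helicase fragment of HCV | buffer or medium = MOPS pH 6.5, MgCl2, DTT, Tween20, BSA | timing = 60 min unwinding reaction at 25 °C after ATP addition | signal = Cy5 beacon fluorescence read at start and 1 h | read-out basis = % inhibition of unwinding | control set = low DMSO, high thioflavine S at 110 µM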
ZTA counter – ZTA (EBV) inhibition in EBNA-1 counter-screen. P03206. ZTA-DNA binding, fluorescence polarization. inhibition, % at 11 µM. hit rate 0.15% among 320,000; in the data active = inhibition above about 33%
eIF4H inh – inhibitors of RNA binding by human eIF4H; hit rate 0.94% among 290,000; eIF4H fluorescence polarization binding assay; Q15056; inhibition, % at 35 µM; AID 2012;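 also: calls also rest on retests at 20 µM and on dose response follow-up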
PABP FP inh – PABP-poly(A) binding inhibition. P11940. inhibition, % at 35 µM. AID 2014. PABP-poly(A) RNA binding, fluorescence polarization. hit rate 1% among 290,000;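 also: calls also rest on retests at 20 µM and on dose response follow-up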
Target sequence (P11940 whole entry, looked up): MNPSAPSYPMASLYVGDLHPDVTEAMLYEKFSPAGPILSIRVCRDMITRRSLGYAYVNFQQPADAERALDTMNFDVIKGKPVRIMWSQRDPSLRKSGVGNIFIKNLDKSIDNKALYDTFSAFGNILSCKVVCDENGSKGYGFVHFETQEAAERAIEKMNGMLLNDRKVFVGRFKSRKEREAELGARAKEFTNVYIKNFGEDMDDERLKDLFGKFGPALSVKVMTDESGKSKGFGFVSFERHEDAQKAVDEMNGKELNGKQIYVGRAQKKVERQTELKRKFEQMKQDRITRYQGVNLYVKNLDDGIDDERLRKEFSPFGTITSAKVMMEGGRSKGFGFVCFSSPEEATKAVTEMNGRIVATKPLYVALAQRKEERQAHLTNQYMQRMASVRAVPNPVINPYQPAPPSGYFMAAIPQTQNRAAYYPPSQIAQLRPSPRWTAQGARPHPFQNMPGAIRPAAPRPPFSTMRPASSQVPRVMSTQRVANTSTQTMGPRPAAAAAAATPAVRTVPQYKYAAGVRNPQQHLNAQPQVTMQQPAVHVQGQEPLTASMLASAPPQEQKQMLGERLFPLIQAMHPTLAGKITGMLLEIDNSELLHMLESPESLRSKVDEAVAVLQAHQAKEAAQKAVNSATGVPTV
PABP1 MLLE inh – inhibitors of microRNA-mediated deadenylation, human PABP1 MLLE binding; P11940; GST-MLLE / FITC-PAM2 fluorescence polarization; inhibition, % at 20 µM; hit rate 0.36% among 360,000; in the data active = inhibition above about 35%, passing the limit was not always enough;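 also: plate controls were DMSO wells with GST-MLLE for no effect and wells lacking GST-MLLE protein for full effect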
EBNA-1 inh – blocks EBNA-1 binding to DNA; EBNA-1 DNA binding, fluorescence polarization; inhibition, % at 14.8 µM; hit rate 0.34% among 300,000; in the data active = inhibition above about 28%
Numbers without * were called inactive. Unless noted, no rule for the calls is given here.

Results for CN(C)CCn1c(=O)n(Cc2ccco2)c(=O)c2c3c(sc21)CCCCC3 ?
NS3 helicase inh: -24; ZTA counter: -6; eIF4H inh: -7; PABP FP inh: 1; PABP1 MLLE inh: 5; EBNA-1 inh: 10

What do the screens show for `O=C(Cn1sc2ccccc2c1=O)NC12CC3CC(CC(C3)C1)C2`?
NS3 helicase inh: 2; ZTA counter: -3; eIF4H inh: 2; PABP FP inh: -2; PABP1 MLLE inh: 53*; EBNA-1 inh: -8

How did Cc1cc(C)cc(NC(=O)CN2CCC(C(=O)c3ccccc3)CC2)c1 do in these assays?
NS3 helicase inh: -13; ZTA counter: 0; eIF4H inh: -12; PABP FP inh: 4; PABP1 MLLE inh: 4; EBNA-1 inh: -6

What do the screens show for `COc1ccccc1C(=O)NN1C(=O)/C(=C/c2cccn2C)SC1=S`?
NS3 helicase inh: 3; eIF4H inh: 71; PABP FP inh: 73*

How did COc1ccc(-c2ccc(/C=C3\C(=O)N(c4ccccc4)N=C3c3ccccc3)o2)c([N+](=O)[O-])c1 do in these assays?
NS3 helicase inh: 4; ZTA counter: 4; eIF4H inh: 4; PABP FP inh: -1; PABP1 MLLE inh: 18; EBNA-1 inh: 10

What do the screens show for `O=C(NNC(=S)Nc1ccc(Br)cc1Cl)c1ccncc1`?
NS3 helicase inh: 13; ZTA counter: -3; eIF4H inh: 16; PABP FP inh: 4; PABP1 MLLE inh: 47*; EBNA-1 inh: 14

Results for COc1ccc(C(=O)CSc2nnc(-c3cccs3)n2-c2ccccc2)cc1 ?
NS3 helicase inh: -5; ZTA counter: 9; eIF4H inh: 2; PABP FP inh: -2; PABP1 MLLE inh: -48; EBNA-1 inh: 3

How did CC(C(=O)N(C)C)N1c2cccc3cccc(c23)S1(=O)=O (stereo not given) do in these assays?
NS3 helicase inh: 5; ZTA counter: -3; eIF4H inh: -12; PABP FP inh: 5; PABP1 MLLE inh: 10; EBNA-1 inh: -6

Results for Cc1ccc(N2C(=S)NC3c4cc(Cl)ccc4OC2(C)C3C(=O)N(C)C)cc1 (stereo not given) ?
NS3 helicase inh: -8; ZTA counter: 1; eIF4H inh: -1; PABP FP inh: -8; PABP1 MLLE inh: 44*; EBNA-1 inh: 10

How did CN(c1ccccc1)C(c1ccc(F)cc1)c1nnnn1C1CCCC1 (stereo not given) do in these assays?
NS3 helicase inh: 2; ZTA counter: -6; eIF4H inh: -11; PABP FP inh: -14; PABP1 MLLE inh: 3; EBNA-1 inh: 7

What do the screens show for `CCOC(=O)C[C@@H](C#N)NC(=O)[C@@H]1CCCN1C(=O)[C@@H](NC(=O)c1ccc(N)c(Cl)c1)C(C)(C)C`?
PABP1 MLLE inh: -7

What do the screens show for `COc1ccc(C(=O)Oc2ccc(/C=N/Nc3ccc(Cl)c(C(=O)O)c3)cc2OC)cc1`?
NS3 helicase inh: -18; ZTA counter: 11; eIF4H inh: -4; PABP FP inh: 23; PABP1 MLLE inh: -10; EBNA-1 inh: 9

Results for CCCOc1ccc(Cc2nn3c(=O)/c(=C/c4ccco4)sc3nc2=O)cc1 ?
NS3 helicase inh: 33; ZTA counter: -9; eIF4H inh: 84*; PABP FP inh: 23*; PABP1 MLLE inh: 2; EBNA-1 inh: 13

What do the screens show for `CCCCNC(=O)c1sc(=S)n(-c2ccccc2OC)c1N`?
NS3 helicase inh: 5; ZTA counter: 6; eIF4H inh: 2; PABP FP inh: -2; PABP1 MLLE inh: 45*; EBNA-1 inh: -3

How did CC(CCc1ccco1)NC(=O)c1cccc2c1C(=O)N(C1CCCCC1)C2 (stereo not given) do in these assays?
NS3 helicase inh: 29; ZTA counter: 6; eIF4H inh: -7; PABP FP inh: 16; PABP1 MLLE inh: -1; EBNA-1 inh: 11

Results for Cc1ccc(C(=O)Sc2cccccc2=O)cc1 ?
NS3 helicase inh: 25; ZTA counter: -14; eIF4H inh: 43; PABP FP inh: 12; PABP1 MLLE inh: 50*; EBNA-1 inh: -7

What do the screens show for `N/C(Cc1nc2ccccc2s1)=N\O`?
NS3 helicase inh: 13; ZTA counter: -11; eIF4H inh: 12; PABP FP inh: -11; PABP1 MLLE inh: -34; EBNA-1 inh: -4

Results for CCN1C(=O)/C(=C2\Sc3ccccc3N2CC)OC1=S ?
NS3 helicase inh: 7; ZTA counter: 1; eIF4H inh: -1; PABP FP inh: -4; PABP1 MLLE inh: 46*; EBNA-1 inh: 4
